Data as given in ChEMBL document CHEMBL4715860 (J Med Chem, 2020).
Active and inactive are the calls of the source. The calls are words filed in the database; no cut-off is given here.

How the values were obtained:
[1] = Inhibition of mTOR2 in human A2058 cells assessed as reduction in PKB/Akt phosphorylation at Ser473 incubated for 1 hr by Western blot analysis; assay type: cell-based; settings: A2058, 1 h
In short: (§1)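 A2058 cells grown 24 h at 37 °C, then exposed to inhibitor or DMSO for 1 h. Cells were PFA-fixed and stained for pPKB Ser473 or pS6 Ser235/236 by in-cell western with IR-dye secondary antibodies. Signal normalized to tubulin and to DMSO. IC50 from a 7-point (triplicate) or 11-point (duplicate) 1:2 series.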

[2] = Inhibition of mTORC1 in human A2058 cells assessed as reduction in RPS6 phosphorylation at S235/236 residue incubated for 1 hrs by Western blot analysis; assay type: cell-based; settings: A2058, 1 h; in short: as §1
[3] = molecular target: T1, Serine/threonine-protein kinase mTOR (Homo sapiens, UniProt P42345); assay: Inhibition of alexa fluor 647-labeled kinase tracer 314 binding to recombinant human N-terminal GST-tagged mTOR (1360 to 2549 residues) expressed in baculovirus expression system measured after 60 mins by TR-FRET based LanthaScreen Eu kinase binding assay
[4] = molecular target: T1, Serine/threonine-protein kinase mTOR; assay: Binding affinity to wild-type human partial length MTOR (L1382 to W2549 residues) expressed in HEK293 cells measured after 1 hr by Kinomescan method; assay type: cell-based
In short: (§2)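 Compound given as an 11-point threefold series from 30 μM, in technical duplicate. Kd from a Hill fit with slope fixed at −1.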

[5] = molecular target: Phosphatidylinositol 4,5-bisphosphate 3-kinase catalytic subunit beta isoform (Homo sapiens, UniProt P42338); assay: Binding affinity to wild-type human partial length PIK3CB (P118 to S1070 residues) expressed in HEK293 cells measured after 1 hr by Kinomescan method; assay type: cell-based; in short: as §2
[6] = Metabolic stability in Sprague-Dawley rat hepatocytes assessed as parent compound remaining at 5 uM incubated for 3 hrs by LC-MS analysis; assay type: ADME, cell-based, Hepatocyte; settings: read-out: Stabilty
In short: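 Cryopreserved primary hepatocytes in suspension (CD-1 mouse, Sprague-Dawley rat, Beagle dog, human). Compound diluted from 10 mM DMSO stock to 5 μM final. Sampled at 0, 15, 60, 90 and 180 min, protein precipitated with ACN plus internal standard, supernatant analysed by LC−MS. Run in duplicate. 7-ethoxycoumarin as positive control. Hepatocyte-free medium incubations as negative control.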

[7] = Intrinsic clearance in human hepatocytes assessed per million cells at 5 uM incubated for 3 hrs by LC-MS analysis; assay type: ADME, cell-based, Hepatocyte; settings: read-out: CLH
In short: (§3)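 Cryopreserved primary hepatocytes in suspension from CD-1 mouse, Sprague-Dawley rat, Beagle dog and human. Compound at 5 μM final (from 10 mM DMSO stock). Samples taken at 0, 15, 60, 90 and 180 min and quenched with ACN plus internal standard. Parent quantified by LC-MS. Hepatocyte-free medium incubations served as negative control; 7-ethoxycoumarin as positive control. Duplicate; CLint per 10^6 cells and t1/2.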

[8] = Metabolic stability in CD1 mouse hepatocytes assessed as half-life at 5 uM incubated for 3 hrs by LC-MS analysis; assay type: ADME, cell-based, Hepatocyte; in short: as §3
[9] = Metabolic stability in Sprague-Dawley rat hepatocytes assessed as half-life at 5 uM incubated for 3 hrs by LC-MS analysis; assay type: ADME, cell-based, Hepatocyte; in short: as §3
[10] = Metabolic stability in Beagle dog hepatocytes assessed as half-life at 5 uM incubated for 3 hrs by LC-MS analysis; assay type: ADME, cell-based, Canis lupus familiaris, Hepatocyte; in short: as §3
[11] = Substrate activity at human P-glycoprotein stably expressed in MDCK cells at 1 uM measured after 5 to 20 mins by UPLC-MS/MS analysis; assay type: ADME, cell-based; settings: time 5-20 min
In short: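 CRISPR canine-MDR1-knockout MDCKII cells stably expressing human MDR1, with the knockout parent line as control. Cells grown 5 days on TransWell filters and preincubated in HBSS 30 min at 37 °C. Compound at 1 μM added apical or basolateral. Receiver sampled at 5, 10 and 20 min; UPLC-MS/MS.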

[12] = AUC (0 to 8 hrs) in male Sprague-Dawley rat plasma at 5 mg/kg, po; assay type: ADME, organism-based; design: time < 8 hr, route oral, dose 5 mg/kg
In short: (§4)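 Male Sprague Dawley rats, single oral dose of 5 mg/kg. Plasma and brain concentrations measured over 8 h, n = 3, mean ± SEM; AUC0−8 computed from the time course.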

[13] = AUC (0 to 8 hrs) in male Sprague-Dawley rat brain at 5 mg/kg, po; assay type: ADME, organism-based; design: time < 8 hr, route oral, dose 5 mg/kg; settings: in vivo; in short: as §4
[14] = Cmax in C57BL/6J mouse plasma at 10 mg/kg, po administered once a day for 4 consecutive days by mass spectrometry based UHPLC analysis; assay type: ADME, organism-based; design: route oral, dose 10 mg/kg, time 4 day
In short: (§5)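 Female C57BL/6J mice given 10 mg/kg p.o. in 20% Captisol once daily for 4 consecutive days. Plasma and brain sampled after the final dose on day 4, n = 3 per time point.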

[15] = Elimination half life in C57BL/6J mouse brain at 10 mg/kg, po administered as single dose by mass spectrometry based UHPLC analysis; assay type: ADME, organism-based; settings: read-out: beta t1/2 (converted)
In short: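 Female C57BL/6J mice, one oral dose of 10 mg/kg in 20% Captisol; plasma and brain levels over time, n = 3 per time point (mean).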

[16] = Cmax in C57BL/6J mouse brain at 10 mg/kg, po administered once a day for 4 consecutive days by mass spectrometry based UHPLC analysis; assay type: ADME, organism-based; design: route oral, dose 10 mg/kg, time 4 day; in short: as §5
[17] = Elimination half life in C57BL/6J mouse brain at 10 mg/kg, po administered once a day for 4 consecutive days by mass spectrometry based UHPLC analysis; assay type: ADME, organism-based; settings: time 4 day, read-out: beta t1/2 (converted); in short: as §5
[18] = Cmax in C57BL/6J mouse plasma at 25 mg/kg, po administered as single dose by mass spectrometry based UHPLC analysis; assay type: ADME, organism-based; design: route oral, dose 25 mg/kg
In short: (§6)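 One oral dose of 25 mg/kg to female C57BL/6J mice. Plasma and brain concentrations followed over time, n = 3 per time point (mean).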

[19] = AUC (0 to 8 hrs) in C57BL/6J mouse plasma at 25 mg/kg, po administered as single dose by mass spectrometry based UHPLC analysis; assay type: ADME, organism-based; design: time < 8 hr, route oral, dose 25 mg/kg; in short: as §6
[20] = AUC (0 to 8 hrs) in C57BL/6J mouse brain at 25 mg/kg, po administered as single dose by mass spectrometry based UHPLC analysis; assay type: ADME, organism-based; design: time < 8 hr, route oral, dose 25 mg/kg; in short: as §6
[21] = tested on: Mus musculus; assay: In vivo inhibition of PI3Kalpha in C57BL/6J mouse assessed as increase in plasma glucose concentration at 25 mg/kg, po measured after 8 hrs by glucoseoxidase-peroxide coupled colorimetric assay; assay type: functional, organism-based
In short: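 Female C57BL/6J mice given one oral dose (25 mg/kg); plasma insulin and glucose monitored over time, mean ± SEM.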

[22] = tested on: Mus musculus; assay: In vivo inhibition of mTORC2 in C57BL/6J mouse assessed as reduction in PKB/Akt phosphorylation at Ser473 in brain at 25 mg/kg, po measured after 0.5 to 2 hrs by Western blot analysis; assay type: functional, organism-based; settings: time 0.5-2 hrs
In short: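 Time course in female C57BL/6J mice after 25 mg/kg p.o.: cortex taken at set time points and western blotted for pS6 and pPKB. Signals quantified against α-tubulin as % of control cortex; n = 3 per time point and n = 9 controls. Brain compound level measured in the same mice.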

[23] = Toxicity in Tsc1-GFAP knockout Balb/c mouse assessed as change in body weight at 50 mg/kg, po bid; assay type: organism-based; settings: in vivo
In short: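 Tsc1GFAPCKO mice dosed orally from P21 at 10, 25, 50 mg/kg or 50 mg/kg bid. Body weight tracked during the survival study; mean ± SEM.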

Phosphatidylinositol 4,5-bisphosphate 3-kinase catalytic subunit beta isoform, sequence (P42338 whole entry, the tested form may be a part, canonical isoform): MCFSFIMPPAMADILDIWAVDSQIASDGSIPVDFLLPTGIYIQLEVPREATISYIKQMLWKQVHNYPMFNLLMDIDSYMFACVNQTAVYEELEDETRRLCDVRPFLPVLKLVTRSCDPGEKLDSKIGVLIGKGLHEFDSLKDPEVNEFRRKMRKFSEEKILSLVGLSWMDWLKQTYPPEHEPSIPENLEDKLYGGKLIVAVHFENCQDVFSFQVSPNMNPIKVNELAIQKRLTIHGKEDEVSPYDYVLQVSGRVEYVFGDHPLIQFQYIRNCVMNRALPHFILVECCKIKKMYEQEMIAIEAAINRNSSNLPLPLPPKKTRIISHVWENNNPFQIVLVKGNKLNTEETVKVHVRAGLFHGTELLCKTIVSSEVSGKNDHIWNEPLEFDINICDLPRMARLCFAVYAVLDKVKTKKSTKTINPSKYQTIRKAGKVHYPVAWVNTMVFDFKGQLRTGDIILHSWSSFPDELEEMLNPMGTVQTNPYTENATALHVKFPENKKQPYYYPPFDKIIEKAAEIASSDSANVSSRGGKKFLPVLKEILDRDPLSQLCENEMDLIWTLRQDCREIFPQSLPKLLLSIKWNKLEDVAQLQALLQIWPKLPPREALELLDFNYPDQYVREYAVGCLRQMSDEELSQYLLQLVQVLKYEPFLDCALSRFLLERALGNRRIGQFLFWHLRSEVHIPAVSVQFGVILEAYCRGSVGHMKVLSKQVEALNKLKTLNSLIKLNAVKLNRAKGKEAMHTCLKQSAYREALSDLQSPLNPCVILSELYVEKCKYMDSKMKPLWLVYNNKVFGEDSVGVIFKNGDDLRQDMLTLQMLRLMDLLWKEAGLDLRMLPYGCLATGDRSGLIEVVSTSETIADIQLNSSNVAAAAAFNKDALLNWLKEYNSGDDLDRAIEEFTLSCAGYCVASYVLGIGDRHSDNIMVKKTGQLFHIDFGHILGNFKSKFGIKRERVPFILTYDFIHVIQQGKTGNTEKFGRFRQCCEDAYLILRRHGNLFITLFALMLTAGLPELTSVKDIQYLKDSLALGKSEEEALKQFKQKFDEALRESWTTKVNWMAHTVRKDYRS

C[C@@H]1COCCN1c1nc(-c2cnc(N)cc2C(F)F)nc(N2[C@H](C)COC[C@@H]2C)n1 showed an IC50 [1] of 96 nM, an IC50 [2] of 71 nM and a Ki [3] of 3.6 nM. It also gave a Kd [4] of 0.67 nM, a Kd [5] of 1450 nM and a remaining at 3 h, 5 µM [6] of 42.3%. The hepatocyte CLint at 5 µM [7] was 5.3 µL/min/1e6 cells, the half-life at 5 µM [8] was 3.35 h and the half-life at 5 µM [9] was 2.7 h. For the same compound, the half-life at 5 µM [10] was 8.17 h, the Activity [11] was “Not Active” and the AUC(0-t) at 8 h [12] was 2430 ng·h/mL. The AUC [13] was 3689 ng·h/g, the Cmax [14] was 947 ng/mL and the half-life [15] was 2.9 h. The Cmax [16] was 1320 ng/mL, the half-life [17] was 2.3 h and the Cmax [18] was 1830 ng/mL. For the same compound, the AUC(0-t) at 8 h [19] was 10300 ng·h/mL, the AUC(0-t) at 8 h [20] was 17100 ng·h/mL and the inhibition [21] was “inactive”. For the same compound, the inhibition [22] was “Active” and the Activity [23] was “Non-Toxic”.

For C[C@@H]1COCCN1c1nc(-c2cnc(N)cc2C(F)F)nc(N2CCOCC2(C)C)n1, the IC50 [1] was 191 nM, the IC50 [2] was 61 nM and the Ki [3] was 4.7 nM. For the same compound, the Kd [4] was 0.88 nM, the Kd [5] was 1350 nM and the Activity [11] was “Not Active”.
